Reference: ChEMBL document CHEMBL1212900, “Falcipain inhibitors: optimization studies of the 2-pyrimidinecarbonitrile lead series” (J Med Chem, 2010)

assay: Inhibition of Plasmodium falciparum falcipain-3 expressed in Escherichia coli
Summary of the method: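 Refolded recombinant enzyme from E. coli, 2 nM, in 100 mM sodium acetate pH 5.5 with 500 μM CHAPS and 10 mM DTT, DMSO up to 1%. H-D-Val-Leu-Arg-AFC at 150 μM final. Reaction started by enzyme addition; fluorescence monitored 1 h at room temperature. IC50 derived from percent activity plotted against inhibitor concentration.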

Row | SMILES | IC50 [nM]
1 | CC(C)CN(NC(=O)c1cnc2ccccc2c1)c1nc(C#N)ncc1Cl | 126
2 | Cc1ccc2[nH]c(C(=O)NN(CC(C)C)c3nc(C#N)ncc3Br)cc2c1 | 1530
3 | CC(C)CN(NC(=O)OC(C)(C)C)c1cccc(C#N)n1 | > 10000
4 | CC(C)CN(NC(=O)OC(C)(C)C)c1cncc(C#N)n1 | 1670
5 | CC(C)CN(NC(=O)OC(C)(C)C)c1ncc(C#N)c(Cl)n1 | 990
6 | CC(C)CN(NC(=O)OC(C)(C)C)c1cc(C#N)ncn1 | > 10000
7 | CC(C)CN(NC(=O)OC(C)(C)C)c1nccc(C#N)n1 | 3570
8 | COc1nc(C#N)nc(N(CC(C)C)NC(=O)OC(C)(C)C)n1 | 204
9 | CC(C)CN(NC(=O)OC(C)(C)C)c1ccnc(C#N)n1 | 870
10 | CC(C)CN(NC(=O)OC(C)(C)C)c1nc(C#N)ncc1F | 583
11 | CC(C)CN(NC(=O)OC(C)(C)C)c1nc(C#N)ncc1Br | 92
12 | CC(C)CN(NC(=O)OC(C)(C)C)c1nc(C#N)ncc1Cl | 144
13 | CC(C)CN(NC(=O)OC(C)(C)C)c1nc(C#N)ncc1[N+](=O)[O-] | 26
14 | CC(C)CN(NC(=O)c1ccc2ccccc2c1)c1nc(C#N)ncc1Br | 645
15 | Cc1cnc(C#N)nc1N(CC(C)C)NC(=O)OC(C)(C)C | 1150
16 | CC(C)CN(NC(=O)OC(C)(C)C)c1nc(C#N)ncc1C(F)(F)F | 66
17 | CC(C)CN(NC(=O)OC(C)(C)C)c1nc(C#N)ncc1NCc1ccccc1 | 2070
18 | CC(C)CN(NC(=O)OC(C)(C)C)c1nc(C#N)ncc1C#Cc1ccc(C(F)(F)F)cc1 | 5330
19 | COc1cnc(C#N)nc1N(CC(C)C)NC(=O)OC(C)(C)C | 2390
20 | CC(C)CN(NC(=O)c1ccc2nccnc2c1)c1nc(C#N)ncc1Br | 1440
21 | CC(C)CN(NC(=O)c1ccc2ccccc2n1)c1nc(C#N)ncc1Cl | 254

Row | SMILES | IC50 [nM]
22 | CC(C)CN(NC(=O)c1nccc2ccccc12)c1nc(C#N)ncc1Cl | 197
23 | CC(C)CN(NC(=O)c1cc2ccccc2cn1)c1nc(C#N)ncc1Cl | 333
24 | COCc1cnc(C#N)nc1N(CC(C)C)NC(=O)OC(C)(C)C | > 10000
25 | CC(C)CN(NC(=O)OC(C)(C)C)c1nc(Cl)ncc1[N+](=O)[O-] | > 25000
26 | CC(C)(C)OC(=O)NN(CC1CC1)c1nc(C#N)ncc1Br | 413
27 | CC(C)(C)OC(=O)NN(CC1CCC1)c1nc(C#N)ncc1Br | 62
28 | CC(C)(C)OC(=O)NN(CC1CCCC1)c1nc(C#N)ncc1Br | 10
29 | CC(C)(C)OC(=O)NN(CC1CCCCC1)c1nc(C#N)ncc1Br | 146
30 | CC(C)CN(NC(=O)c1ccnc2ccccc12)c1nc(C#N)ncc1Cl | 44
31 | CC(C)CN(NC(=O)c1cc2ccccc2o1)c1nc(C#N)ncc1Br | 563
32 | Cc1c(C(=O)NN(CC(C)C)c2nc(C#N)ncc2Br)oc2ccccc12 | 1430
33 | COc1ccc2oc(C(=O)NN(CC(C)C)c3nc(C#N)ncc3Br)cc2c1 | 1240
34 | COc1cccc2cc(C(=O)NN(CC(C)C)c3nc(C#N)ncc3Br)oc12 | 399
35 | CC1(CN(NC(=O)OC(C)(C)C)c2nc(C#N)ncc2Br)CCCCC1 | 121
36 | CC(C)(C)OC(=O)NN(CCC1CCCCC1)c1nc(C#N)ncc1Br | 860
37 | CC(C)(C)OC(=O)NN(CCC1CCCC1)c1nc(C#N)ncc1Br | 504
38 | CC(C)(C)OC(=O)NN(Cc1ccccc1)c1nc(C#N)ncc1Br | 347
39 | CC(C)(C)OC(=O)NN(CCc1ccccc1)c1nc(C#N)ncc1Br | 557
40 | CC(C)CN(NC(=O)c1ccc2occc2c1)c1nc(C#N)ncc1Br | 69
41 | CC(C)CN(NC(=O)c1cc2ccccc2s1)c1nc(C#N)ncc1Br | 365
42 | Cc1ccc2sc(C(=O)NN(CC(C)C)c3nc(C#N)ncc3Br)cc2c1 | 748

assay: Inhibition of Plasmodium falciparum falcipain-2 expressed in Escherichia coli
Summary of the method: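 Recombinant E. coli-expressed, refolded enzyme at 0.25 nM in 100 mM sodium acetate pH 5.5, 500 μM CHAPS, 10 mM DTT, DMSO ≤1%. Substrate H-D-Val-Leu-Arg-AFC at 30 μM final. Inhibitor dilutions mixed with substrate, enzyme added last; fluorescence followed 1 h at room temperature. IC50 from percent activity versus concentration.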

Row | SMILES | IC50 [nM]
43 | CC(C)CN(NC(=O)c1cnc2ccccc2c1)c1nc(C#N)ncc1Cl | 1
44 | Cc1ccc2[nH]c(C(=O)NN(CC(C)C)c3nc(C#N)ncc3Br)cc2c1 | 33
45 | CC(C)CN(NC(=O)OC(C)(C)C)c1cccc(C#N)n1 | 609
46 | CC(C)CN(NC(=O)OC(C)(C)C)c1cncc(C#N)n1 | 59
47 | CC(C)CN(NC(=O)OC(C)(C)C)c1ncc(C#N)c(Cl)n1 | 64
48 | CC(C)CN(NC(=O)OC(C)(C)C)c1cc(C#N)ncn1 | > 10000
49 | CC(C)CN(NC(=O)OC(C)(C)C)c1nccc(C#N)n1 | 196
50 | COc1nc(C#N)nc(N(CC(C)C)NC(=O)OC(C)(C)C)n1 | 12
51 | CC(C)CN(NC(=O)OC(C)(C)C)c1ccnc(C#N)n1 | 60
52 | CC(C)CN(NC(=O)OC(C)(C)C)c1nc(C#N)ncc1F | 24
53 | CC(C)CN(NC(=O)OC(C)(C)C)c1nc(C#N)ncc1Br | 3
54 | CC(C)CN(NC(=O)OC(C)(C)C)c1nc(C#N)ncc1Cl | 9
55 | CC(C)CN(NC(=O)OC(C)(C)C)c1nc(C#N)ncc1[N+](=O)[O-] | 2
56 | CC(C)CN(NC(=O)c1ccc2ccccc2c1)c1nc(C#N)ncc1Br | 65
57 | Cc1cnc(C#N)nc1N(CC(C)C)NC(=O)OC(C)(C)C | 40
58 | CC(C)CN(NC(=O)OC(C)(C)C)c1nc(C#N)ncc1C(F)(F)F | 3
59 | CC(C)CN(NC(=O)OC(C)(C)C)c1nc(C#N)ncc1NCc1ccccc1 | 616
60 | CC(C)CN(NC(=O)OC(C)(C)C)c1nc(C#N)ncc1C#Cc1ccc(C(F)(F)F)cc1 | 102
61 | COc1cnc(C#N)nc1N(CC(C)C)NC(=O)OC(C)(C)C | 79
62 | CC(C)CN(NC(=O)c1ccc2nccnc2c1)c1nc(C#N)ncc1Br | 66
63 | CC(C)CN(NC(=O)c1ccc2ccccc2n1)c1nc(C#N)ncc1Cl | 6

Row | SMILES | IC50 [nM]
64 | CC(C)CN(NC(=O)c1nccc2ccccc12)c1nc(C#N)ncc1Cl | 7
65 | CC(C)CN(NC(=O)c1cc2ccccc2cn1)c1nc(C#N)ncc1Cl | 7
66 | COCc1cnc(C#N)nc1N(CC(C)C)NC(=O)OC(C)(C)C | 8400
67 | CC(C)CN(NC(=O)OC(C)(C)C)c1nc(Cl)ncc1[N+](=O)[O-] | > 25000
68 | CC(C)(C)OC(=O)NN(CC1CC1)c1nc(C#N)ncc1Br | 7
69 | CC(C)(C)OC(=O)NN(CC1CCC1)c1nc(C#N)ncc1Br | 3
70 | CC(C)(C)OC(=O)NN(CC1CCCC1)c1nc(C#N)ncc1Br | 1
71 | CC(C)(C)OC(=O)NN(CC1CCCCC1)c1nc(C#N)ncc1Br | 24
72 | CC(C)CN(NC(=O)c1ccnc2ccccc12)c1nc(C#N)ncc1Cl | 1
73 | CC(C)CN(NC(=O)c1cc2ccccc2o1)c1nc(C#N)ncc1Br | 65
74 | Cc1c(C(=O)NN(CC(C)C)c2nc(C#N)ncc2Br)oc2ccccc12 | 223
75 | COc1ccc2oc(C(=O)NN(CC(C)C)c3nc(C#N)ncc3Br)cc2c1 | 183
76 | COc1cccc2cc(C(=O)NN(CC(C)C)c3nc(C#N)ncc3Br)oc12 | 46
77 | CC1(CN(NC(=O)OC(C)(C)C)c2nc(C#N)ncc2Br)CCCCC1 | 25
78 | CC(C)(C)OC(=O)NN(CCC1CCCCC1)c1nc(C#N)ncc1Br | 257
79 | CC(C)(C)OC(=O)NN(CCC1CCCC1)c1nc(C#N)ncc1Br | 64
80 | CC(C)(C)OC(=O)NN(Cc1ccccc1)c1nc(C#N)ncc1Br | 17
81 | CC(C)(C)OC(=O)NN(CCc1ccccc1)c1nc(C#N)ncc1Br | 93
82 | CC(C)CN(NC(=O)c1ccc2occc2c1)c1nc(C#N)ncc1Br | 0.7
83 | CC(C)CN(NC(=O)c1cc2ccccc2s1)c1nc(C#N)ncc1Br | 241
84 | Cc1ccc2sc(C(=O)NN(CC(C)C)c3nc(C#N)ncc3Br)cc2c1 | 6
